Active and inactive are the calls of the source. The calls are words filed in the database; no cut-off is given here. Positions of bridges follow the written chain, without caps; N, C: chain ends. Non-standard residues stand in square brackets, D forms with d. Residues, ends and D or L forms follow the SMILES beside them. Chains are numbered I, II in the order given. Nle = CCCC[C@H](N)C(=O)O
Legend:
[1] = target: Acetylcholine-binding protein (Lymnaea stagnalis, UniProt P58154); assay: Displacement of [3H]-epibatidine from recombinant Lymnaea stagnalis Acetylcholine-binding protein by radioligand binding assay
Chain of Acetylcholine-binding protein (P58154 whole entry): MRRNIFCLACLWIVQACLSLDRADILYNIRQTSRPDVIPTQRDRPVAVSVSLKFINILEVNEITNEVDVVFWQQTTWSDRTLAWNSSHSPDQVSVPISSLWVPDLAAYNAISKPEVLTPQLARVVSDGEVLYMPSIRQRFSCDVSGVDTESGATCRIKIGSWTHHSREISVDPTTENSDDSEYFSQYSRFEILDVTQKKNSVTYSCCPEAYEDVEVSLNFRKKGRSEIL
How it was run: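 Competition binding: peptide concentration series against [3H]-epibatidine bound to recombinantly expressed Ls-AChBP; IC50 taken from concentration–response curves of displacement. Values are means ± SEM of triplicates from three independent experiments.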

[2] = target: T1, Neuronal acetylcholine receptor subunit alpha-7 (Homo sapiens, UniProt P36544); assay: Negative allosteric modulation activity at alpha7 nAChR in human SH-SY5Y cells assessed as inhibition of choline induced intracellular calcium by FLIPR assay; assay type: cell-based
T1 sequence (P36544 whole entry): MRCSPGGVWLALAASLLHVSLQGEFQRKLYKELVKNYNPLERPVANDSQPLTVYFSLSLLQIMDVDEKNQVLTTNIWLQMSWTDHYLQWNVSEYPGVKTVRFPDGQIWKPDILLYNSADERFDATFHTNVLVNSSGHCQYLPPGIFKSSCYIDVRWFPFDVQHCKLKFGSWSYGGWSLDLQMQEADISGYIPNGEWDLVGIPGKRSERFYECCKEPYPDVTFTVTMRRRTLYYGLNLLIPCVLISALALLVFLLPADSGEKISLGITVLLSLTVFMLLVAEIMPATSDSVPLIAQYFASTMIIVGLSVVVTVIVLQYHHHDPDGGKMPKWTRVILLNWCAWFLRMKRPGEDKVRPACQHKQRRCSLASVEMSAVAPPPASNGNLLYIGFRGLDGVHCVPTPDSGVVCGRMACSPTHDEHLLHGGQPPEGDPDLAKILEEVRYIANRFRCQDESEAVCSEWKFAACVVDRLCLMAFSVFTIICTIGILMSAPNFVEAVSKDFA

[3] = target: Acetylcholine-binding protein (Lymnaea stagnalis) (UniProt P58154); assay: Displacement of [3H]-epibatidine from recombinant Lymnaea stagnalis Acetylcholine-binding protein assessed as fold change in inhibition of [3H]-epibatidine binding by radioligand binding assay relative to CTD(21-50); conditions: filed as negative allosteric modulator
Chain of Acetylcholine-binding protein (Lymnaea stagnalis) (P58154 whole entry): as the sequence (P58154 whole entry) above
How it was run: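 Competition binding: peptides displaced [3H]-epibatidine from recombinantly expressed Lymnaea stagnalis AChBP. IC50 came from concentration–response curves. The ratio is each peptide's IC50 divided by the IC50 of the CTD(21–50) reference. Data are means ± SEM of triplicates from three independent experiments.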

[4] = target: T1, Neuronal acetylcholine receptor subunit alpha-7; assay: Negative allosteric modulation activity at alpha7 nAChR in human SH-SY5Y cells assessed as fold change in inhibition of choline induced intracellular calcium by FLIPR assay relative to CTD(21-50); assay type: cell-based; conditions: filed as negative allosteric modulator
[5] = target: Acetylcholine-binding protein (Lymnaea stagnalis) (UniProt P58154); assay: Displacement of [3H]-epibatidine from recombinant Lymnaea stagnalis Acetylcholine-binding protein assessed as inhibition of [3H]-epibatidine binding at 40 uM by radioligand saturation binding assay
How it was run: (§1)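 Saturation binding of [3H]-epibatidine to recombinantly expressed Ls-AChBP was run without peptide and with a fixed peptide concentration (20 μM or 40 μM, depending on the peptide). Data are means ± SEM of triplicates from three independent experiments.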

[6] = target: Acetylcholine-binding protein (Lymnaea stagnalis) (UniProt P58154); assay: Displacement of [3H]-epibatidine from recombinant Lymnaea stagnalis Acetylcholine-binding protein assessed as inhibition of [3H]-epibatidine binding by radioligand saturation binding assay; conditions: filed as negative allosteric modulator; how it was run: as §1
[7] = target: Acetylcholine-binding protein (Lymnaea stagnalis) (UniProt P58154); assay: Displacement of [3H]-epibatidine from recombinant Lymnaea stagnalis Acetylcholine-binding protein assessed as inhibition of [3H]-epibatidine binding at 20 uM by radioligand saturation binding assay; how it was run: as §1

CCCC[C@@H]1N[C@@H](CO)C(=O)NCC(=O)N[C@H]2CSSC[C@@H]3NC(=O)[C@H](C(C)C)NC(=O)[C@H](Cc4ccc(O)cc4)NC(=O)[C@H](Cc4cnc[nH]4)NC(=O)[C@H](Cc4c[nH]c5ccccc45)NC(=O)[C@H](CCCNC(=N)N)NC(=O)[C@H](CCCNC(=N)N)NC(=O)CNC(=O)[C@H](Cc4cnc[nH]4)NC(=O)CNC(=O)[C@@H]4CSSC[C@H](NC(=O)[C@@H]5CCCN5C(=O)[C@H](CCCNC(=N)N)NC(=O)[C@H](CC(N)=O)NC(=O)CNC(=O)[C@H](CSSC[C@H](NC(=O)[C@@H]5CCCN5C(=O)CN)C(=O)N[C@@H](CO)C(=O)N4)NC(=O)[C@H]([C@@H](C)O)NC3=O)C(=O)N[C@@H](CSSC[C@@H](C(=O)O)NC(=O)[C@H](CCCNC(=N)N)NC(=O)[C@H]([C@@H](C)O)NC(=O)[C@H](CCCNC(=N)N)N[C@@H](CCCC)C(=O)NC2=O)C(=O)NC1=O
IC50 [1]: 10 µM
IC50 [2]: 0.023 µM
fold change (FC) [3]: 2
fold change (FC) [4]: 8
inhibition [5]: 29%
Activity [6]: Active

CCCC[C@@H]1NC(=O)[C@H](CO)NC(=O)CNC(=O)[C@@H](NC(=O)[C@H](CCCC)NC(=O)[C@H](CCCNC(=N)N)NC(=O)[C@@H](N)[C@@H](C)O)CSSC[C@@H]2NC(=O)[C@H]([C@@H](C)O)NC(=O)[C@@H]3CSSC[C@@H](C(=O)N4CCC[C@H]4C(=O)NCC(=O)O)NC(=O)[C@H](CO)NC(=O)[C@H](CSSC[C@H](NC(=O)[C@H](CO)NC1=O)C(=O)N1CCC[C@H]1C(=O)N[C@@H](CCCNC(=N)N)C(=O)N[C@@H](CC(N)=O)C(=O)NCC(=O)N3)NC(=O)CNC(=O)[C@H](Cc1cnc[nH]1)NC(=O)CNC(=O)[C@H](CCCNC(=N)N)NC(=O)[C@H](CCCNC(=N)N)NC(=O)[C@H](Cc1c[nH]c3ccccc13)NC(=O)[C@H](Cc1cnc[nH]1)NC(=O)[C@H](Cc1ccc(O)cc1)NC(=O)[C@H](C(C)C)NC2=O (H-TR[Nle]CGS[Nle]SCPRNGCTCVYHWRRGHGCSCPG-OH; disulfide 4-16, 9-26, 14-28)
IC50 [1]: 20 µM
IC50 [2]: 0.176 µM
inhibition [7]: 20%
Activity [6]: Active

CC[C@H](C)[C@@H]1NC(=O)[C@H](CC(N)=O)NC(=O)[C@H]([C@@H](C)O)NC(=O)[C@H](CCCNC(=N)N)NC(=O)[C@H](CC(=O)O)NC(=O)[C@H](CO)NC(=O)[C@@H]2CCCN2C(=O)[C@H](Cc2c[nH]c3ccccc23)NC(=O)CNC(=O)[C@H](CCCNC(=N)N)NC(=O)[C@@H](N)CSSC[C@H](N)C(=O)N[C@@H]([C@@H](C)CC)C(=O)N[C@@H]([C@@H](C)CC)C(=O)N[C@@H](CC(N)=O)C(=O)N[C@@H]([C@@H](C)O)C(=O)N[C@@H](CCCNC(=N)N)C(=O)N[C@@H](CC(=O)O)C(=O)N[C@@H](CO)C(=O)N2CCC[C@H]2C(=O)N[C@@H](Cc2c[nH]c3ccccc23)C(=O)NCC(=O)N[C@@H](CCCNC(=N)N)C(=O)N[C@H](C(=O)O)CSSC[C@@H](C(=O)O)NC(=O)[C@H]([C@@H](C)CC)NC1=O (I: H-CIINTRDSPWGRC-OH / II: H-CRGWPSDRTNIIC-OH; disulfide I:1-II:1, I:13-II:13)
IC50 [2]: 46 µM

CC[C@H](C)[C@@H]1NC(=O)[C@H](CC(N)=O)NC(=O)[C@H]([C@@H](C)O)NC(=O)[C@H](CCCNC(=N)N)NC(=O)[C@H](CC(=O)O)NC(=O)[C@H](CO)NC(=O)[C@@H]2CCCN2C(=O)[C@H](Cc2c[nH]c3ccccc23)NC(=O)CNC(=O)[C@H](CCCNC(=N)N)NC(=O)[C@@H](N)CSSC[C@H](NC(=O)[C@H](CCC(=O)O)NC(=O)[C@H](CO)NC(=O)[C@H](CCC(=O)O)NC(=O)[C@H](CC(=O)O)NC(=O)[C@@H](N)CC(=O)O)C(=O)N[C@@H]([C@@H](C)CC)C(=O)N[C@@H]([C@@H](C)CC)C(=O)N[C@@H](CC(N)=O)C(=O)N[C@@H]([C@@H](C)O)C(=O)N[C@@H](CCCNC(=N)N)C(=O)N[C@@H](CC(=O)O)C(=O)N[C@@H](CO)C(=O)N2CCC[C@H]2C(=O)N[C@@H](Cc2c[nH]c3ccccc23)C(=O)NCC(=O)N[C@@H](CCCNC(=N)N)C(=O)N[C@H](C(=O)O)CSSC[C@@H](C(=O)N[C@@H](CCC(=O)O)C(=O)N[C@@H](CO)C(=O)N[C@@H](CCC(=O)O)C(=O)N[C@@H](CC(=O)O)C(=O)N[C@@H](CC(=O)O)C(=O)O)NC(=O)[C@H]([C@@H](C)CC)NC1=O (I: H-CRGWPSDRTNIICESEDD-OH / II: H-DDESECIINTRDSPWGRC-OH; disulfide I:1-II:6, I:13-II:18)
IC50 [2]: 35 µM

From ChEMBL document CHEMBL5104215, “Synthesis of full-length homodimer αD-VxXXB that targets human α7 nicotinic acetylcholine receptors” (RSC Med Chem, 2022)
